LANA-H2A inh = blocks KSHV LANA binding to histone H2A/H2B; Q9QR71; cell-free LANA-H2A/H2B peptide, fluorescence polarization; inhibition, % (no concentration beside the values); 320,000 compounds, 0.6% hits; AID 2629; in the data active means inhibition mostly above about 10%, no sharp cut-off; inactive means mostly below about 6.7%
ZTA counter = blocks Epstein-Barr virus ZTA, an EBNA-1 counter-screen | ZTA-DNA binding, fluorescence polarization | 320,000 compounds, 0.15% hits | inhibition, % at 11 µM | P03206; in the data active means inhibition above about 33%
HNF4A DNA FP = change in binding of human HNF4 alpha to DNA; P41235; HNF4a-FITC DNA binding, fluorescence polarization, 1 h; activity change, % at 10 µM; 360,000 compounds, 0.3% hits; in the data active means activity change above about 30%, passing the limit was not always enough
Target sequence (P41235 whole entry, looked up): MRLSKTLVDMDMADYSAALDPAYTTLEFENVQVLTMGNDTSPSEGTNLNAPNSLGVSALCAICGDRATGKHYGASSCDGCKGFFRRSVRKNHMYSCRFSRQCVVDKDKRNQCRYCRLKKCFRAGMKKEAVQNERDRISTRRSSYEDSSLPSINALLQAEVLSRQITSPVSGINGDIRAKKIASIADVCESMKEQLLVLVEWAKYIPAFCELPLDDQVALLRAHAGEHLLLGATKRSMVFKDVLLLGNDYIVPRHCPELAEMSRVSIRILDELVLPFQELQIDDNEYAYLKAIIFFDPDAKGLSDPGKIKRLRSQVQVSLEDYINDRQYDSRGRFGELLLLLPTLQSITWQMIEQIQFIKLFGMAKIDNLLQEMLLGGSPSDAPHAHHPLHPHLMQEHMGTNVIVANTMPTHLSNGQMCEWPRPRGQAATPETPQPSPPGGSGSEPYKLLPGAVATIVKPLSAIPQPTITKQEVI
CSN deneddyl inh = blocks human CSN-mediated cullin deneddylation; Purified CSN, SCF-Nedd8-OG deneddylation, fluorescence polarization; inhibition, % at 12.5 µM; 360,000 compounds, 0.38% hits;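 active means pattern-corrected inhibition above about 35%, with an unprinted fluorescence ratio check between 0.5 and 1.5, limit read from the data, passing the limit was not always enough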;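 further: 0% = enzyme with substrate and 100% = substrate without enzyme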
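Schedule: reaction 90 min, room temperature / Assay system: HEK293T-derived human Csn5 enzyme / Input: Csn5 at 0.24 nM final / Measure: inhibition of Csn5 cleavage, % / Control set: substrate-only high control, full reaction low control / Technique: fluorescence polarization of the substrate / Buffer or medium: Tris/NaCl/DTT buffer, pH 7.5 / Reagent: SCFSkp2-Nedd8OG substrate at 10 nM final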
Bfl-1 A1 inh = inhibitors of the anti-apoptotic protein A1, read as caspase activation; MEF A1-2A-BIM cells, Caspase-Glo 3/7 luminescence, 3 h; percent of clofoctol response, vehicle zero; caspase activation, % (no concentration beside the values); 330,000 compounds, 0.066% hits;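 active means over half of replicate activation scores above 10%, or exactly half above 10 with the replicate mean above 10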
EBNA-1 inh = blocks EBNA-1 binding to DNA; EBNA-1 DNA binding, fluorescence polarization; inhibition, % at 14.8 µM; 300,000 compounds, 0.34% hits; AID 1950; in the data active means inhibition above about 28%
* hit, by the source's call. Most compounds without a hit are left out; they make up all but 1.5% or so of the library.

COc1cccc(/C=N/Nc2ncnc3c2[nH]c2ccc(C)cc23)c1OC was read as LANA-H2A inh -1, ZTA counter 13, HNF4A DNA FP 52*, CSN deneddyl inh 68*, Bfl-1 A1 inh -1 and EBNA-1 inh 17.
`Cc1ccc2nc(C)cc(NCCO)c2c1` gave LANA-H2A inh 3, ZTA counter 2, HNF4A DNA FP 0, CSN deneddyl inh 77*, Bfl-1 A1 inh 2 and EBNA-1 inh 1.
For COCCCn1c(SCC(=O)c2c(N)n(C3CC3)c(=O)[nH]c2=O)nnc1-c1ccccc1Cl the results were HNF4A DNA FP -3 and CSN deneddyl inh 0.
`COc1ccc(CNC(=O)C(C)Sc2nc3ccccc3c(=O)n2CC2CCCO2)cc1` (stereo not drawn) gave LANA-H2A inh -2, ZTA counter -21, HNF4A DNA FP 0, CSN deneddyl inh -3 and Bfl-1 A1 inh 0.
For COCCNC(=O)c1sc2ncn(CC(=O)N3CCCCC3)c(=O)c2c1C the results were LANA-H2A inh -2, ZTA counter -10, HNF4A DNA FP 65*, CSN deneddyl inh 1, Bfl-1 A1 inh 0 and EBNA-1 inh -16.
For COc1ccc(N2CCN(c3ccc(C(N)=O)cc3[N+](=O)[O-])CC2)cc1 the results were ZTA counter -3, HNF4A DNA FP -3, CSN deneddyl inh 75*, Bfl-1 A1 inh 0 and EBNA-1 inh 2.
For CCOC(=O)c1c(NC(=S)Nc2ccccc2)sc2c1CCN(CC)C2 the results were LANA-H2A inh -14, ZTA counter 15, HNF4A DNA FP 44*, CSN deneddyl inh 31, Bfl-1 A1 inh -1 and EBNA-1 inh 11.
`Cc1ccc(S(=O)(=O)Nc2ccccc2C(=O)N2CCN(C)CC2)cc1` gave LANA-H2A inh 102*, ZTA counter 8, HNF4A DNA FP 0, CSN deneddyl inh 0, Bfl-1 A1 inh -1 and EBNA-1 inh 13.
O=C(Nc1cccnc1Cl)c1cc2ccccc2o1 was read as LANA-H2A inh -2, ZTA counter -3, HNF4A DNA FP -1, CSN deneddyl inh 3, Bfl-1 A1 inh -8 and EBNA-1 inh 0.
CCCCN(C)CCNC(=O)CN1C(=O)CSc2ccc(S(=O)(=O)N3CCCC3)cc21 was read as LANA-H2A inh 19*, ZTA counter -1, HNF4A DNA FP 4, CSN deneddyl inh 3, Bfl-1 A1 inh 1 and EBNA-1 inh -9.
For COc1cccc2c1NC(C(=O)O)C1CC=CC21 (stereo not drawn) the results were LANA-H2A inh 7, ZTA counter 38*, HNF4A DNA FP -66, CSN deneddyl inh 40, Bfl-1 A1 inh -1 and EBNA-1 inh 20.
Cc1cccc(C)c1NC(=O)C1(C)CSCC(=O)N1Cc1ccco1 (stereo not drawn) was read as HNF4A DNA FP 40* and CSN deneddyl inh 94*.
For CCC1CSC(=Nc2ccc(C)cc2)N1C(=O)CN1C(=O)NC2(CCCC2)C1=O (stereo not drawn) the results were LANA-H2A inh 0, ZTA counter -2, HNF4A DNA FP 0, CSN deneddyl inh -3, Bfl-1 A1 inh -1 and EBNA-1 inh 8.
Screening COc1ccc(C(=O)Nc2ccc(C(=O)OCC(=O)c3ccccc3)cc2)cc1 returned LANA-H2A inh 0, ZTA counter -6, HNF4A DNA FP 0, CSN deneddyl inh 2, Bfl-1 A1 inh -1 and EBNA-1 inh -7.
`COc1cccc(C(C)NC(=O)c2ccncc2)c1` (stereo not drawn) gave LANA-H2A inh 10, ZTA counter -1, HNF4A DNA FP -11, CSN deneddyl inh 2, Bfl-1 A1 inh 0 and EBNA-1 inh 9.
For Cn1c(=O)c2c(ncn2CC(=O)Nc2nc(-c3ccccc3Cl)cs2)n(C)c1=O the results were LANA-H2A inh 3, ZTA counter -9, HNF4A DNA FP 1, CSN deneddyl inh -3, Bfl-1 A1 inh 0 and EBNA-1 inh 27*.
COc1ccc2oc(C(=O)Nc3ccccn3)c(C)c2c1 was read as LANA-H2A inh 2, ZTA counter -8, HNF4A DNA FP 6, CSN deneddyl inh -2, Bfl-1 A1 inh -7 and EBNA-1 inh 6.
COCc1nnc(NS(=O)(=O)c2ccc(OC)cc2)s1 was read as HNF4A DNA FP 0 and CSN deneddyl inh -3.

High-throughput results from PubChem.
